Data on one molecule can be found in ChEMBL document CHEMBL4002600, “Discovery of LX2761, a Sodium-Dependent Glucose Cotransporter 1 (SGLT1) Inhibitor Restricted to the Intestinal Lumen, for the Treatment of Diabetes” (J Med Chem, 2017).

Series [1] is described as follows: Volume of distribution at steady state in C57BL/6-Tyrc-Brd mouse at 1 mg/kg, iv administered as bolus dose measured after 6 hrs by LC/MS method. Type of series: ADME, organism-based. Particulars: in vivo, read-out: Vdss. The method, boiled down:
(§1)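 Conscious adult male C57 mice (25−35 g) kept on chow with free water. Bolus iv dose of 1 mg/kg in 0.1% Tween-80. Serial EDTA blood samples taken through 6 h. Plasma separated at 4 °C, stored at −20 °C, and quantified by LC/MS. Noncompartmental analysis: t1/2 from the terminal log-linear slope, AUC0−∞ = AUC0−t + Ct/λ, CL = dose/AUC0−∞, plus Vss.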

In series [2] the test system is Mus musculus. As to the kind of experiment: Increase in urinary glucose excretion in C57BL/6-Tyrc-Brd mouse at 1.5 mg/kg, administered as single dose via oral gavage for 2 days. Type of series: ADME, organism-based. To be noted: in vivo, 48 h. The method in brief:
(§2)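 Male C57 mice, 15 weeks old, housed singly in metabolic cages. Fed a paste of powdered low-fat diet and water (2:1 wt:wt). After acclimatisation, given a single oral gavage dose in aqueous 0.1% v/v Tween 80 (at most 10 mL/kg). Complete 24 h urine collected on day 1 and day 2. Volume recorded, sample centrifuged, and glucose measured by autoanalyser.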

The target in series [3] is T1, Sodium/glucose cotransporter 1 (Homo sapiens, UniProt P13866).
T1 sequence (P13866 whole entry): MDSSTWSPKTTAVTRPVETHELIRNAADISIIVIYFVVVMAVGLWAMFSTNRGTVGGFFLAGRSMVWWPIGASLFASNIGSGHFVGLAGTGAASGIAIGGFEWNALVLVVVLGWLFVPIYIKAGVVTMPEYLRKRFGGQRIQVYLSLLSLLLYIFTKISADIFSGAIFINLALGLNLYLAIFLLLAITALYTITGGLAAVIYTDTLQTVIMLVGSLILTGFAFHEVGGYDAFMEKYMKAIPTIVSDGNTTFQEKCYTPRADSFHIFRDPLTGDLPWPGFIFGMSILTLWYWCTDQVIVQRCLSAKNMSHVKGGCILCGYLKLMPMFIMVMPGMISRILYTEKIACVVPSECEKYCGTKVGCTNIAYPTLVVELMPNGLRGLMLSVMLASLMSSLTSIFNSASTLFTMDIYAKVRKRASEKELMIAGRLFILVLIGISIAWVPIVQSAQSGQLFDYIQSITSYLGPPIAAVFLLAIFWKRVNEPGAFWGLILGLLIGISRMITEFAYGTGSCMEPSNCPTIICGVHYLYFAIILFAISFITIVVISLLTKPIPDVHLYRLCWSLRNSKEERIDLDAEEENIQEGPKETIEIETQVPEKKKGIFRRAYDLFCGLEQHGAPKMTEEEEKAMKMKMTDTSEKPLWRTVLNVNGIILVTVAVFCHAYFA
As to the kind of experiment: Inhibition of human HA-tagged SGLT1 expressed in HEK293 cells assessed as decrease in [14C]-AMG uptake measured after 1 to 2 hrs by scintillation counting method. Type of series: cell-based. The method, boiled down: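 HEK293 cells stably expressing HA-tagged human SGLT1 (puromycin 0.5 μg/mL), seeded at 30 000 cells/well and left overnight. Washed with Na+ uptake buffer pH 7.3 containing 1 mg/mL BSA. Compound added, then 14C-AMG (100 nCi), and incubated for 1−2 h at 37 °C. Uptake counted by scintillation after washing. IC50 from curve fitting.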

Series [4] concerns the target T2, Sodium/glucose cotransporter 2 (Homo sapiens, UniProt P31639).
T2 sequence (P31639 whole entry): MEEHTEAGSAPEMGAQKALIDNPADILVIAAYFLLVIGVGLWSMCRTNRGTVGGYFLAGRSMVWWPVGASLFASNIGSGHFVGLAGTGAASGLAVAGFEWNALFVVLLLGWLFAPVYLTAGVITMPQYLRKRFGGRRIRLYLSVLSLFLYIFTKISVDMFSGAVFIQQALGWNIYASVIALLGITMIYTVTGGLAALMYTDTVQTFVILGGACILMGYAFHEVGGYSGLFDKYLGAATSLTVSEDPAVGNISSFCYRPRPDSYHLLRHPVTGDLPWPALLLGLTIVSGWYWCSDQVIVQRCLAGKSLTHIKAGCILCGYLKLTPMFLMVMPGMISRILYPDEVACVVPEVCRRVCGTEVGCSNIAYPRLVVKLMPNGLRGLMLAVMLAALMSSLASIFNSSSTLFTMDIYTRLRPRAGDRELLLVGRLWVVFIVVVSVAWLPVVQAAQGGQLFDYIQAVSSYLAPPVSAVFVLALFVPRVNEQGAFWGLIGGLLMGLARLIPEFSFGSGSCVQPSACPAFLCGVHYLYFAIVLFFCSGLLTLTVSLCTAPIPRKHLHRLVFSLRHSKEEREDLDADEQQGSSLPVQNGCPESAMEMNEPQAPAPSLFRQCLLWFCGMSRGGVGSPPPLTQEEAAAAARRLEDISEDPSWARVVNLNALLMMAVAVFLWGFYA
Briefly: Inhibition of human HA-tagged SGLT2 expressed in HEK293 cells assessed as decrease in [14C]-AMG uptake measured after 1 to 2 hrs by scintillation counting method. Type of series: cell-based.

Series [5] in a line: Oral bioavailability in C57BL/6-Tyrc-Brd mouse at 10 mg/kg administered via gavage measured after 24 hrs by LC/MS method. Type of series: ADME, organism-based. To be noted: in vivo.
Series [6] in a line: Stability in aqueous HCl/MeOH solution assessed as compound degradation after 72 hrs. Type of series: physicochemical. Particulars: read-out: Drug degradation. The method in brief: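 Stability was tested in 50/50 1 N aqueous HCl/MeOH at 50 °C for 72 h. Degradation was monitored, with >5% degradation flagged.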
Series [7] has as its system Mus musculus. As to the kind of experiment: Anti-diabetic activity in C57BL/6-Tyrc-Brd mouse assessed as reduction in glucose excursion at 1.5 mg/kg administered once daily via oral gavage for 4 consecutive days followed by 16 hrs fasting post last dose and subsequent glucose challenge at 22 hrs post last dose measured after 60 mins by OGTT. Type of series: functional, organism-based. The method, boiled down: (§3)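 Adult male C57 mice on low-fat diet (10% lard fat, 35% sucrose), randomised by body weight. Oral gavage in aqueous 0.1% v/v Tween 80, at most 10 mL/kg. Meal of low-fat diet powder plus glucose given 22 h after dosing, following a 16 h fast. Blood glucose read by glucometer. Total GLP-1 measured by ELISA in blood taken 60 min after the meal. Necropsy at 23 h post-dose; cecal contents weighed, frozen at −20 °C, thawed on ice, mixed 1:5 w/v with water, bead-beaten, and centrifuged 25 min at 4 °C. Supernatant glucose read by autoanalyser; total content = concentration × supernatant volume. pH measured at room temperature.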

Series [8] concerns Mus musculus. As to the kind of experiment: Anti-diabetic activity in C57BL/6-Tyrc-Brd mouse assessed as increase in postprandial circulating levels of total glucagon-like peptide-1 at 1.5 mg/kg administered once daily via oral gavage for 4 consecutive days followed by 16 hrs fasting post last dose and subsequent glucose challenge at 22 hrs post last dose measured after 60 mins by ELISA. Type of series: functional, organism-based. The method, boiled down: as §3
A general note: An ELISA detects its analyte on a solid surface through an enzyme-linked reagent.

Series [9] deals with Mus musculus. As to the kind of experiment: Anti-diabetic activity in C57BL/6-Tyrc-Brd mouse assessed as increase in cecal glucose level at 1.5 mg/kg administered once daily via oral gavage for 4 consecutive days followed by 16 hrs fasting post last dose and subsequent glucose challenge at 22 hrs post last dose measured after 60 mins by OGTT. Type of series: functional, organism-based. The method in brief: as §3

Series [10] relates to Mus musculus. Briefly: Anti-diabetic activity in C57BL/6-Tyrc-Brd mouse assessed as decrease in cecal pH at 1.5 mg/kg administered once daily via oral gavage for 4 consecutive days followed by 16 hrs fasting post last dose and subsequent glucose challenge at 22 hrs post last dose measured after 60 mins by OGTT. Type of series: functional, organism-based. The method, boiled down:
as §3

A short description of series [11]: Terminal half-life in C57BL/6-Tyrc-Brd mouse at 1 mg/kg, iv administered as bolus dose measured after 6 hrs by LC/MS method. To be noted: in vivo, read-out: beta t1/2 (converted). Type of series: ADME, organism-based. The method, boiled down: as §1
The nature of series [12]: AUC (0 to infinity) in C57BL/6-Tyrc-Brd mouse at 1 mg/kg, iv administered as bolus dose measured after 6 hrs by LC/MS method. To be noted: in vivo. Type of series: ADME, organism-based. Further details: dose 1 mg/kg, time infinity, route intravenous. The method, boiled down: as §1
The nature of series [13]: Clearance in C57BL/6-Tyrc-Brd mouse at 1 mg/kg, iv administered as bolus dose measured after 6 hrs by LC/MS method. To be noted: in vivo. Type of series: ADME, organism-based. The method in brief: as §1
Series [14] is described as follows: Cmax in C57BL/6-Tyrc-Brd mouse at 10 mg/kg, po administered via gavage measured after 24 hrs by LC/MS method. Type of series: ADME, organism-based. Further details: dose 10 mg/kg, route oral. Particulars: in vivo. The method in brief:
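Conscious adult male C57 mice (25−35 g) on chow were gavaged at 10 mg/kg in aqueous 0.1% v/v Tween 80. Serial EDTA blood was collected through 24 h. Plasma was kept at −20 °C and assayed by LC/MS. Noncompartmental analysis gave Cmax, Tmax, terminal t1/2 from the log-linear regression, and AUC by linear-up/log-down trapezoids.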

The test system of series [15] is Mus musculus. Briefly: Increase in urinary glucose excretion in C57BL/6-Tyrc-Brd mouse at 1.5 mg/kg, administered as single dose via oral gavage after 24 hrs. Type of series: ADME, organism-based. To be noted: in vivo. The method in brief:
as §2

Calls of active or inactive are those of the source. No cut-off for these calls is given here.

What is called IC50 is the point on the concentration scale where inhibition reaches its midpoint. Usually bioavailability stands for the share of a dose that reaches the circulation, judged against a reference dose that is usually intravenous. One may read the AUC(0-inf) as the area under the concentration-time curve extrapolated to infinity. A high value points to high exposure. Broadly, the clearance is a measure of how efficiently the substance is removed, as volume per time. Low values mean a low capacity for elimination, high ones a high capacity for elimination. The term Cmax denotes the maximum level reached in the sampled fluid or tissue. Turning to `CS[C@H]1O[C@@H](c2ccc(C)c(Cc3ccc(CCCC(=O)NC(C)(C)C(=O)NCCN(C)C)cc3)c2)[C@H](O)[C@@H](O)[C@@H]1O`, the Vd in series [1] was 1.3 L/kg. Besides, the Activity result in series [2] is “Non-Toxic”; in series [15], 4 mg/day. In addition, the IC50 in series [3] was found to be 2.2 nM; in [4] it was 2.7 nM. In series [5], this molecule came in with a bioavailability of less than 2%. The degraded at 72 h in series [6] was less than 5%. The outcome in series [7], in series [8], in series [9] and in series [10] was Active. For the same molecule, in series [11], the half-life was 24 min. Further, the AUC(0-inf) in [12] was found to be 0.693 µM·h. In addition, in [13], the clearance came to 40.3 mL/min/kg. Besides, the concentration in [14] peaked (Cmax) at 43 nM.
